Measured values taken from ChEMBL document CHEMBL1240506, “Identification and development of novel inhibitors of Toxoplasma gondii enoyl reductase” (J Med Chem, 2010).
In brackets after ≈: the same amount, converted by molar mass.

Legend:
[1] = test system: Toxoplasma gondii; assay: Antiparasitic activity against Toxoplasma gondii infected in HFF after 24 hrs by [3H]uracil incorporation assay; assay type: functional
Outline: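 Human foreskin fibroblasts were infected with T. gondii tachyzoites and given 1 h to invade before inhibitors were added. Cultures ran 3 days, then 3H-uracil was added for a further day. Parasite growth was read as uracil incorporation by liquid scintillation counting. MIC50 and MIC90 are the concentrations giving 50% and 90% growth inhibition. There were 6 replicate samples per group.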

[2] = test system: HFF; assay: Toxicity to HFF; assay type: cell-based; details: human
Outline: (§1)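 Host-cell toxicity was tested on non-confluent fibroblast monolayers by 3H-thymidine incorporation, alongside visual inspection of monolayer integrity. Testing ran simultaneously with the parasite inhibition assay, and the highest concentration tested was scored.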

[3] = test system: HFF; assay: Toxicity to HFF at highest concentration; assay type: cell-based; details: human; outline: as §1
[4] = target: T1, Enoyl-acyl carrier reductase (Toxoplasma gondii, UniProt Q6UCJ9); assay: Inhibition of Toxoplasma gondii enoyl reductase
T1 sequence (Q6UCJ9 whole entry): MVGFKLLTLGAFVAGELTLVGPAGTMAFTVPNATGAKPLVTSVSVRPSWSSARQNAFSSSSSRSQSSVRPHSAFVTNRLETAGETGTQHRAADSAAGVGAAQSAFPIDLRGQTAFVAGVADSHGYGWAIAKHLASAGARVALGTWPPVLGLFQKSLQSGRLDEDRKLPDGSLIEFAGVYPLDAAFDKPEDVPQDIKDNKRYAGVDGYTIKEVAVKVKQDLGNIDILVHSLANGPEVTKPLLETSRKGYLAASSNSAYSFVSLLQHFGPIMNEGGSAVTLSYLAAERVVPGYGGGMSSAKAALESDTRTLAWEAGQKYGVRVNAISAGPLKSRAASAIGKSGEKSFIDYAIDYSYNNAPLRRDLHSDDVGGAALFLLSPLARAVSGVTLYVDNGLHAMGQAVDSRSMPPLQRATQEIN
Outline: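 Recombinant TgENR (20 nM) was assayed in 100 mM Na/K phosphate pH 7.5, 150 mM NaCl and 100 μM NADH. Compounds were added in DMSO (2% final), and reactions were started at 25°C with 100 μM crotonyl-CoA. NADH consumption was followed at 340 nm.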

SMILES	MIC50 [1] [µM]	MIC90 [1] [µM]	Activity [2] [µM]	Activity [3]	IC50 [4] [nM]
Nc1ccc(Nc2ccccc2)c(N)c1	> 6	> 6	< 1.5	Non-toxic	
Oc1ccc(Oc2ccccc2)c(O)c1	> 6	> 6	6	Non-toxic	
Oc1ccc(Oc2ccc(O)cc2O)cc1	> 6	> 6	6	Non-toxic	
Oc1cc(Cl)ccc1Oc1cnccn1	> 6	> 6	> 6	Non-toxic	
CC(=O)Nc1ccc(Oc2ccc(Cl)cc2O)cn1	> 24	> 24			
O=c1[nH]c2ccccc2n1Cc1ccc([N+](=O)[O-])cc1	20 (≈ 5.39 µg/mL)	> 24			
O=c1cc(OCCCn2c3ccccc3c3ccccc32)ccn1Cc1ccccc1Cl	2 (≈ 0.886 µg/mL)	14 (≈ 6.2 µg/mL)		Non-toxic	> 2000
Nc1ccc(/C=C/C(=O)NCc2ccccc2N)cn1	> 6	> 6	> 6	Non-toxic	
O=C(O)c1ccc(Cn2ccc(OCc3ccccc3)cc2=O)c(Cl)c1	> 24	> 24			
O=c1[nH]c2ccccc2n1S(=O)(=O)c1ccc([N+](=O)[O-])cc1	> 24	> 24			
CCCc1cc(O)c(Oc2ccc(C#N)cc2Cl)c(O)c1	15 (≈ 4.56 µg/mL)	22 (≈ 6.68 µg/mL)		Non-toxic	< 20
CCCc1ccc(Oc2cccc(Cl)c2)c(O)c1	> 6	> 6	> 6	Non-toxic	
O=[N+]([O-])c1ccc(Oc2ccc(Cl)cc2O)cc1	17 (≈ 4.52 µg/mL)	23 (≈ 6.11 µg/mL)		Non-toxic	45
CCCc1ccc(Oc2ccc([N+](=O)[O-])cc2Cl)c(O)c1	4 (≈ 1.23 µg/mL)	6 (≈ 1.85 µg/mL)	1.5	Non-toxic	< 20
CCCc1cc(O)c(Oc2ccc(-c3nn[nH]n3)cc2)c(O)c1	> 24	> 24		Non-toxic	
CCCc1cc(O)c(Oc2ccc(C#N)cc2)c(O)c1	> 6	> 6	3	Non-toxic	
CCCc1ccc(Oc2ccc([N+](=O)[O-])cc2)c(O)c1	6 (≈ 1.64 µg/mL)	> 6	> 6	Non-toxic	< 20
CC(=O)Nc1ccc(/C=C/C(=O)N(C)Cc2cc3ccccc3n2C)cn1	> 6	> 6	> 6	Non-toxic	
CC(=O)Nc1ccc(Oc2ccc(Cl)cc2O)cc1	> 24	> 24			
Oc1cc(Cl)ccc1Oc1ccc(Cl)cc1Cl [TRICLOSAN]	5 (≈ 1.45 µg/mL)	> 6	> 6		
Oc1ccc(Oc2ccc(Cl)cc2O)cc1	> 6	> 6	> 6	Non-toxic	
CN(Cc1cc2ccccc2n1C)C(=O)/C=C/c1ccc(N)nc1	> 6	> 6	> 6	Non-toxic	
C/C=C/C=C/C(=O)Nc1ccc(Oc2ccc(Cl)cc2O)cc1	6 (≈ 1.98 µg/mL)	> 6	6		> 2000
O=c1cc(OCc2ccccc2)ccn1Cc1ccc([N+](=O)[O-])cc1Cl	3 (≈ 1.11 µg/mL)	15 (≈ 5.56 µg/mL)		Non-toxic	> 20000
O=C(c1ccc([N+](=O)[O-])cc1)n1c(=O)[nH]c2ccccc21	> 24	> 24			
Nc1cc(Cl)ccc1Oc1ccccc1	6 (≈ 1.32 µg/mL)	> 6		Non-toxic	> 20000
